{"data": "Experimental data of several laboratories", "target": "Tyrosine-protein kinase receptor TYRO3 (TYRO3, Homo sapiens, UniProt Q06418)", "Sequence (Q06418 41-890, as in one of the studies)": "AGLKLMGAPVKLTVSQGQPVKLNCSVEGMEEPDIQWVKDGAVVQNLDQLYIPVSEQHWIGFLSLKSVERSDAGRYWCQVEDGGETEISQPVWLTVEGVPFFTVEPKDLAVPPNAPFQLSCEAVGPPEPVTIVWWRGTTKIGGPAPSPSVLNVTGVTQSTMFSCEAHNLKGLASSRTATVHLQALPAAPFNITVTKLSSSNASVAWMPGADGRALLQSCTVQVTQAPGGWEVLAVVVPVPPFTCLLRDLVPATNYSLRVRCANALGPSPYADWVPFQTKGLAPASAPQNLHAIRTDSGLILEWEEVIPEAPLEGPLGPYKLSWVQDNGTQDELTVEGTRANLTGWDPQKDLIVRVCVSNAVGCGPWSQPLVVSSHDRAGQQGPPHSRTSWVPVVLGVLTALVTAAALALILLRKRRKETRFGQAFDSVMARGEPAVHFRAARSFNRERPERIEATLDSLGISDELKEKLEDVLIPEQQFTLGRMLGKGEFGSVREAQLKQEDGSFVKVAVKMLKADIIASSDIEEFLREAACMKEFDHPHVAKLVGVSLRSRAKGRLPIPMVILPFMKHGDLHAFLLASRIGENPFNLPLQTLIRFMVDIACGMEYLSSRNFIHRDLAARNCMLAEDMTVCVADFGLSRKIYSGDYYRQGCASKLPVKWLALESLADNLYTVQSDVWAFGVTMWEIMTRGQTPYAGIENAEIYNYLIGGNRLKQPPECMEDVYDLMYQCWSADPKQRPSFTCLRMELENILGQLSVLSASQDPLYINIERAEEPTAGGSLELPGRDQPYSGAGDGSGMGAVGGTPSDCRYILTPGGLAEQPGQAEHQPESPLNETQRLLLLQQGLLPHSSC"}
{"SMILES": "O=C1CCc2cc(Nc3cc(OC4CCOCC4)c([N+](=O)[O-])cc3Cl)ccc2N1", "observed": "cell-free assay", "technique": "competition with immobilised ligand", "tested at": "1 µM", "measurement": "remaining binding", "value": "100%"}
{"SMILES": "CNC(=O)c1cc2c(Oc3ccc(NC(=O)C4(C(=O)Nc5ccc(F)cc5)CC4)cc3)ccnc2cc1OC", "observed": "enzyme activity", "mode": "inhibitor", "technique": "radiometric", "tested at": "1 µM", "measurement": "inhibition", "value": "100%"}
{"SMILES": "COc1cccc(CNC(=O)c2nc3scc(COCc4ccc(C(=O)O)cc4)c3c(=O)[nH]2)c1", "observed": "cell-free assay", "technique": "competition with immobilised ligand", "tested at": "1 µM", "measurement": "remaining binding", "value": "100%"}
{"SMILES": "Cn1c2c(c3ccccc31)C(C#N)C(C)(C)NC2=O (centres unmarked)", "observed": "thermal stability", "technique": "DSF", "tested at": "10 µM", "measurement": "ΔTm", "value": "-0.1 °C"}
{"SMILES": "CCCCN(CCCC)C(=O)CN1C[C@@H](c2cc(OC)c3c(c2)OCO3)[C@H](C(=O)O)[C@H]1CC(C)(C)CCC", "observed": "cell-free assay", "technique": "competition with immobilised ligand", "tested at": "1 µM", "measurement": "remaining binding", "value": "97.1%"}
{"SMILES": "CCN(CC)CCNC(=O)c1c(C)[nH]c(/C=C2\\C(=O)Nc3ccc(F)cc32)c1C", "observed": "cell-free assay", "tested at": "10 µM", "measurement": "inhibition", "value": "95%"}
{"SMILES": "N#CCCc1ccc2c(c1)-c1[nH]c3ccc([N+](=O)[O-])cc3c1CC(=O)N2", "observed": "cell-free assay", "tested at": "0.5 µM", "measurement": "remaining signal", "value": "94.8%"}
{"SMILES": "Cc1nc(N2CC[C@@H](O)C2)ncc1-c1cc(C(F)(F)F)cc2[nH]ncc12", "observed": "cell-free assay", "technique": "competition with immobilised ligand", "tested at": "1 µM", "measurement": "remaining binding", "value": "66%"}
{"SMILES": "CC/C(=N\\NC(=O)NCc1cccc(O)c1)c1ccc(O)c(C)c1O", "observed": "enzyme activity", "mode": "inhibitor", "tested at": "0.1 µM", "measurement": "inhibition", "value": "2.7%"}
{"SMILES": "CCCOc1ccc([C@@H]2[C@@H](C(=O)O)[C@H](c3ccc4c(c3)OCO4)CN2CC(=O)Nc2c(CC)cccc2CC)cc1", "observed": "cell-free assay", "technique": "competition with immobilised ligand", "tested at": "1 µM", "measurement": "remaining binding", "value": "94%"}
{"SMILES": "Cn1c2c(c3ccc(Cl)c(Cl)c31)C(C#N)C1(CCN(C(=O)OC(C)(C)C)CC1)NC2=O (racemic)", "observed": "thermal stability", "technique": "DSF", "tested at": "10 µM", "measurement": "ΔTm", "value": "0 °C"}
{"SMILES": "COc1cc2nccc(Oc3ccc(NC(=O)c4c5n(n(-c6ccc(F)cc6)c4=O)CCCC5)cc3)c2cc1OC", "observed": "enzyme activity", "mode": "inhibitor", "tested at": "0.1 µM", "measurement": "inhibition", "value": "71%"}
{"SMILES": "CC(C)(O)[C@H]1CC[C@H](Nc2ccc3ncc(-c4cccc(C(F)(F)F)c4)n3n2)CC1", "observed": "enzyme activity", "mode": "inhibitor", "tested at": "1 µM", "measurement": "remaining activity", "value": "22.3%"}
{"SMILES": "O=C(Nc1cnn(-c2csc(C(=O)NC3COC3)c2)c1)Nc1ccccc1Cl", "observed": "enzyme activity", "mode": "inhibitor", "tested at": "5 µM", "measurement": "remaining activity", "value": "75.4%"}
{"SMILES": "Cc1cnc(NC2CCOCC2)nc1-n1cnc(C(=O)NC(CN)c2cc(F)cc(Cl)c2)c1 (centres unmarked)", "observed": "enzyme activity", "mode": "inhibitor", "technique": "radiometric", "tested at": "1 µM", "measurement": "remaining activity", "value": "118%"}
{"SMILES": "Cn1c2c(c3ccc(Cl)c(Cl)c31)C(C#N)C(C)(C)NC2=O (centres unmarked)", "observed": "thermal stability", "technique": "DSF", "tested at": "10 µM", "measurement": "ΔTm", "value": "0.5 °C"}
{"SMILES": "CNC(=O)c1cc(Oc2ccc(NC(=O)Nc3ccc(Cl)c(C(F)(F)F)c3)cc2)ccn1", "observed": "cell-free assay", "tested at": "0.5 µM", "measurement": "remaining signal", "value": "91.7%"}
{"SMILES": "COc1cc2ncnc(Nc3ccc(Oc4ccccc4)c(C)c3C)c2cc1OC", "observed": "enzyme activity", "mode": "inhibitor", "tested at": "1 µM", "measurement": "inhibition", "value": "25%"}
{"SMILES": "Cc1c(C(=O)O)cc(-c2ccc(C3CCNCC3)cc2)c2ccc(-c3ccc(C(F)(F)F)cc3)cc12", "observed": "cell-free assay", "technique": "competition with immobilised ligand", "tested at": "1 µM", "measurement": "remaining binding", "value": "100%"}
{"SMILES": "Cc1ccc(Nc2nccc(N(C)c3ccc4c(C)n(C)nc4c3)n2)cc1S(N)(=O)=O", "observed": "cell-free assay", "tested at": "10 µM", "measurement": "inhibition", "value": "55%"}
{"SMILES": "CN1CC(Oc2cnc(C#N)cc2-c2ccn3nc(NC(=O)C4CC4)cc3c2)C1", "observed": "enzyme activity", "mode": "inhibitor", "tested at": "1 µM", "measurement": "inhibition", "value": "-2%"}
{"SMILES": "O=C(N1CCS(=O)(=O)CC1)N1C[C@H](c2ccc(OC(F)(F)F)cc2)C[C@H](c2nc(C3CC3)no2)C1", "observed": "cell-free assay", "technique": "competition with immobilised ligand", "tested at": "1 µM", "measurement": "remaining binding", "value": "98%"}
{"SMILES": "Oc1cccc(-c2nc(N3CCOCC3)c3oc4ncccc4c3n2)c1", "observed": "cell-free assay", "tested at": "0.5 µM", "measurement": "remaining signal", "value": "102%"}
{"SMILES": "CN1CCC2(CC1)NC(=O)c1c(c3ccc(Cl)c(Cl)c3n1C)C2C#N (racemic)", "observed": "thermal stability", "technique": "DSF", "tested at": "10 µM", "measurement": "ΔTm", "value": "0.7 °C"}
{"SMILES": "CCOc1cc(-c2nncn2C)ccc1Nc1ncc2cc(C)nc(NCC(C)(C)C)c2n1", "observed": "enzyme activity", "mode": "inhibitor", "technique": "FRET", "tested at": "1 µM", "measurement": "inhibition", "value": "19%"}
{"SMILES": "Cc1cc(NC(=O)c2cccc3cc(-c4cccc5[nH]nc(N)c45)ccc23)ccc1F", "observed": "enzyme activity", "mode": "inhibitor", "tested at": "0.1 µM", "measurement": "activity vs control", "value": "99%"}
{"SMILES": "CC(C)(C)c1nc2c(s1)c1nc(N)ncc1c1ccc(NS(=O)(=O)c3c(F)cccc3F)c(F)c12", "observed": "enzyme activity", "mode": "inhibitor", "technique": "radiometric", "tested at": "1 µM", "measurement": "remaining activity", "value": "91%"}
{"SMILES": "Nc1cnc(N2CCc3cc(S(=O)(=O)Nc4c(F)cc(Cl)cc4F)cc(N4CCCC4=O)c32)nc1", "observed": "cell-free assay", "technique": "competition with immobilised ligand", "tested at": "1 µM", "measurement": "remaining binding", "value": "100%"}
{"SMILES": "Nc1ncnc2occ(-c3ccc(NC(=O)Nc4cc(C(F)(F)F)ccc4F)cc3)c12", "observed": "cell-free assay", "tested at": "20 µM", "measurement": "remaining signal", "value": "2%"}
